Hits are enriched below; roughly 4.6% of the tested compounds scored in any of these assays.
OX1R antag-1 – OX1R (HCRTR1) antagonists, primary screen, fluorescence, CHO/OX1R cells, Fluo-8 calcium, orexin A | Fluo-8 calcium fluorescence | inhibition, % at 5 µM | 0.43% of 330,000 active;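 active = inhibition above its plate's threshold, mean inhibition of all tested compounds on the plate plus 3 SD, cut at about 37% in these data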;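 also: 0% = orexin A challenge wells and 100% = SB-334867-A antagonist wells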
CHO parental Ca – ATP-evoked calcium signal inhibitors, parental CHO, primary screen, counter-screen for OX1R antagonist project, cell-based, fluorescence, Fluo-8 calcium dye | parental CHO-K1, ATP-induced calcium, Fluo-8 fluorescence | inhibition, % at 5.6 µM | 0.63% of 330,000 active | AID 463079, 2010;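 active = inhibition above that plate's mean sample inhibition plus 3 SD, cut at about 26% in these data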;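 also: 0% = ATP-challenged DMSO wells and 100% = DMSO wells without ATP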
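Measured by: calcium-sensitive Fluo-8 fluorescence / Test system: CHO parental line / Controls: ATP-challenged DMSO wells low, unchallenged DMSO wells high / Measure: % inhibition / Compound: single nominal dose of 5.6 µM per compound / Replicates: single well per compound, no replicates / Reagent: ATP as calcium-mobilizing challenge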
GPR7 antag – GPR7 receptor antagonists, primary screen, cell-based, fluorescence, single concentration; Neuropeptides B/W receptor type 1 (Homo sapiens), P48145; GPR7-expressing cells, fluorescence antagonist assay; inhibition, % at 4.4 µM; 1.1% of 290,000 active; AID 1861, 2009; in the data active = inhibition above about 16%, passing the limit was not always enough;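 also: cells stimulated with the agonist NPW; 0% = agonist with vehicle and 100% = vehicle without agonist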
Target sequence (P48145 whole entry, looked up): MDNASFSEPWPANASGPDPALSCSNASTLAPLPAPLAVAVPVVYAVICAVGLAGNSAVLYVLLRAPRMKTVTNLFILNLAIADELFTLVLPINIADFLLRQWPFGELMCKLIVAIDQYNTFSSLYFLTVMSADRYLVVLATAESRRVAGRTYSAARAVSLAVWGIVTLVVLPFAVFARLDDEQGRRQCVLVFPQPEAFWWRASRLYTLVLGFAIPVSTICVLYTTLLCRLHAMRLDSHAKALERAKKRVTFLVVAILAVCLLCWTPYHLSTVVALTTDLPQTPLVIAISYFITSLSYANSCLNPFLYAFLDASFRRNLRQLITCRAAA
TAAR1 antag – human TAAR1 antagonists, primary screen, Fluo-8 calcium fluorescence, CHO RD-HGA16 cells; 1.5% of 360,000 active; AID 624466, 2012; Trace amine-associated receptor 1 (Homo sapiens), Q96RJ0; inhibition, % at 3 µM; antagonist;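 active = inhibition above a per-plate cutoff, the mean inhibition of test compounds on that plate plus 3 SD, cut at about 49% in these data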;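 also: 0% = DMSO plus EC80 beta-PEA response and 100% = DMSO alone without agonist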
Target sequence (Q96RJ0 whole entry, looked up): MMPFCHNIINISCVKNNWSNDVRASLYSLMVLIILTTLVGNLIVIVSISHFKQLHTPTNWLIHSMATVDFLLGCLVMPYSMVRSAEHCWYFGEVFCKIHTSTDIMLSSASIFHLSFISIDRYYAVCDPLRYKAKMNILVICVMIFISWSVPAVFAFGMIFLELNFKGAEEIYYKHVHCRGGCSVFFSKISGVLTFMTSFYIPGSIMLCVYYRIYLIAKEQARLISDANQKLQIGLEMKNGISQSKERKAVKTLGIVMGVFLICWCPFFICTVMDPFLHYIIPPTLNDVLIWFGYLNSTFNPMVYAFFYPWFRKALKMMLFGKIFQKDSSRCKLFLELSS
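Test system: hTAAR1-expressing CHO RD-HGA16 cells, Gα16-coupled; Probe or stimulus: EC80 β-phenethylamine stimulus; Compound dosing: single nominal final test compound concentration of 3 µM; Timing: 140 s kinetic read after compound, 140 s after agonist; Signal: Fluo-8 calcium-sensitive fluorescence; Measure: % inhibition of agonist calcium response; Controls: DMSO and EC80 PEA controls.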
TAAR1 agonist – human TAAR1 agonists, primary screen, Fluo-8 calcium fluorescence, CHO RD-HGA16 cells; Trace amine-associated receptor 1 (Homo sapiens), Q96RJ0; vehicle wells 0%, saturating PEA agonist 100%; activation, % at 3 µM; 0.99% of 360,000 active; AID 624467, 2012;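 active = activation above the mean activation of all test compounds in the run plus 3 SD, cut at about 38% in these data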
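Assay system: CHO-derived RD-HGA16 cells with stable Gα16 and human TAAR1; timing: 17-24 h seeding, 75 min 37 °C dye, 30 min RT; read-out: % activation from peak over basal fluorescence ratio, DMSO-to-PEA scaled; measured by: kinetic Fluo-8 calcium fluorescence; benchmarks: low control DMSO, high control PEA (EC100); doses: 3 µM single concentration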
OX1R antag-2 – antagonists of human orexin 1 receptor (OX1R) | inhibition, % at 6.6 µM | 1.8% of 330,000 active | Orexin/Hypocretin receptor type 1 (Homo sapiens), O43613 | OX1R-expressing cells, FRET antagonist read-out | AID 485270, 2010; in the data active = inhibition mostly above about 38%, no sharp cut-off; inactive = mostly below about 40%;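 also: 0% = agonist challenge alone and 100% = reference antagonist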
The depositor's hits bear a star; nt = not tested or not shown; ! = not active in a repeat.

SMILES	OX1R antag-1	CHO parental Ca	GPR7 antag	TAAR1 antag	TAAR1 agonist	OX1R antag-2
COc1ccc(NC(=O)c2cc3c(=O)n(C)c4ccccc4c3s2)cc1OC	-12	-8	-9	-7	7	54*
COc1ccc(COc2cc(-c3cccc(OC)c3)nc3ccc(NC(C)=O)cc23)cc1	-9	-8	5	59*	5	28
O=C(O)c1ccccc1-c1c2cc(I)c(=O)c(I)c-2oc2c(I)c(O)c(I)cc12	79*	78*	nt	83*	136*	38
COC(=O)c1cccc2nc3c(C(C)O)cccc3nc12 (centres undefined)	-19	-8	nt	-19	1	50*
COc1cccc(OCc2cc(C(=O)N3CCN(C)C(c4ccccc4)C3)no2)c1 (centres undefined)	-23	-19	2	nt	nt	4
O=C1NCC(Nc2ccc(Cl)cc2)C(=O)N1 (centres undefined)	nt	nt	nt	3	1	nt
O=C(CCSc1nc(-c2ccco2)cc(C(F)(F)F)n1)NCCc1ccccc1	-44	-4	-8	-15	1	19
CCCCCc1c(-c2ccccc2OC)ncn1CCc1ccccc1OC	nt	nt	nt	51*	36	nt
O=C(CN(C1CC1)S(=O)(=O)c1ccc(S(=O)(=O)NC2CCCCC2)cc1)Nc1ccccc1	nt	nt	5	38	38*	nt
O=C(O)c1ccc(NC2CC(=O)N(Cc3ccccc3)C2=O)cc1 (centres undefined)	-9	-12	-12	23	3	20
CSc1ccc(S(=O)(=O)Nc2ccc(S(=O)(=O)Nc3ccc(C)cc3)cc2)cc1	0	-10	-2	1	34	0
O=C(CCc1ccccc1)NC1(Cc2ccccc2)CCN(CCCc2ccccc2)C1=O (centres undefined)	-11	-29	nt	55*	7	7
CC(NC(=O)COC(=O)c1cn(-c2ccccc2)nc1-c1cccs1)c1ccccc1 (centres undefined)	10	-7	-6	20	9	64*
N#Cc1nc(COc2ccccc2F)oc1NCc1ccc(F)cc1	-18	-3	6	26	-1	13
O=c1cnc2ccccc2n1Cc1ccccc1C(F)(F)F	-6	-10	4	-12	-2	3
COc1ccccc1S(=O)(=O)N(C)C[C@H]1Oc2ncc(Br)cc2C(=O)N([C@H](C)CO)C[C@H]1C	nt	nt	nt	0	1	nt
CC(OC(=O)c1cc(Br)ccc1O)C(=O)Nc1ccc(S(=O)(=O)N2CCCC2)cc1 (centres undefined)	20	30	nt	52*	13	35
COc1cc(C(=O)NC(=S)N(CCc2ccccc2)CCc2ccccc2)cc(OC)c1OC	-18	-14	-13	53*	6	5
O=C(Cc1cccs1)Nc1ccc(F)cc1	13	-1	2	2	6	7
O=C(CCN=C1NS(=O)(=O)c2ccccc21)OCc1nnc(-c2ccc([N+](=O)[O-])cc2)o1	12	-9	nt	-10	0	63*
CCSc1nnc2c(n1)[nH]c1c(C)cccc12	-7	1	4	-10	4	40*
COC(=O)C1=CN(c2ccc3c(c2)OCO3)C(N)=C(C#N)C1c1ccccc1 (centres undefined)	nt	nt	nt	-9	2	nt
COc1ccc([C@H]2N[C@]3(CCCN(Cc4ccc(F)cc4)C3=O)[C@H]3C(=O)N(Cc4ccccc4)C(=O)[C@@H]23)cc1	nt	nt	nt	-11	0	nt
CN(CC(=O)Nc1ccc(Cl)c(C(F)(F)F)c1)C(=O)c1cc(=O)c2ccccc2o1	-12	-7	nt	15	45*	-1
C[C@@H]1CN([C@H](C)CO)C(=O)CCCn2nncc2CO[C@H]1CN(C)Cc1ccc2c(c1)OCO2	nt	nt	nt	13	0	nt
SMILES	OX1R antag-1	CHO parental Ca	GPR7 antag	TAAR1 antag	TAAR1 agonist	OX1R antag-2
CCOc1ccccc1NC(=O)c1ccc2[nH]c(C)c(C)c2c1	-16	-22	-18	1	-6	73*
Cc1ccc2nsnc2c1NC(=O)c1ccc([N+](=O)[O-])cc1	-12	-3	-9	-3	1	38
O=c1c2cc(F)ccc2sn1-c1ccccc1	46	72*	nt	57*	60*	29
Cc1cccc(NC(=O)c2ccc(Cl)c(S(=O)(=O)N3CCCC3)c2)n1	-26	-16	-13	-5	3	28
COc1cccc(OC)c1OCCCOc1ccc([N+](=O)[O-])cc1Cl	-29	-16	17*	23	5	12
O=C(COC(=O)c1cc([N+](=O)[O-])ccc1N1CCOCC1)NC1CCS(=O)(=O)C1 (centres undefined)	-9	-6	nt	-27	1	21
Cc1c(C)c2c(OCC(=O)NCc3ccco3)cc3c(c2oc1=O)CCC(C)(C)O3	-38	-18	1	-21	0	18
CCn1c(=NC(=O)CS(=O)(=O)c2ccccc2)sc2cccc(OC)c21	20	5	nt	7	3	33*
COc1cccc(CNC(=O)[C@H]2CCCN2C(=O)[C@H]2CCCN2C(=O)c2cccc3ccccc23)c1	nt	nt	nt	-7	-2	nt
O=C(COC(=O)CNC(=O)c1ccc(Cl)cc1Cl)NC1CCCCCCC1	-16	-14	nt	13	0	9
O=C1CCCC/C=C\C[C@H](CC(=O)N(CCO)Cc2ccccc2)C(=O)N2CCC[C@@H]2CO1	-27	-13	nt	10	4	4
Cc1cc(C)cc(-n2c(C)cc(/C=C3\C(=N)N4N=C(CC(C)C)SC4=NC3=O)c2C)c1	-20	-5	-6	-9	8	6
CCCOc1nc2c(c(=O)n(C)c(=O)n2C)n1Cc1cccc2ccccc12	68*	39*	-9	12	25	15
CNc1nc(-c2c(C)n(C)c3ccc(OC)cc23)cs1	-16	-19	-10	-13	0	25
Cc1csc(NC(=O)c2ccc(OCC3CCCO3)cc2)n1 (centres undefined)	-13	3	-14	-21	10	38
C=CCNc1sc(C(=O)c2ccc(C)cc2)c(N)c1C#N	-2	-29	-16	-17	5	20
Nc1nc(-c2ccccc2)cc(N2CCCCC2)n1	-31	-18	14*	6	6	23
